Key:
Type in all cases: cell-based
[1] = Cytotoxicity against human TZM-bl cells assessed as reduction in cell viability incubated for 48 hrs by CellTiter 96 aqueous nonradioactive cell proliferation assay
How it was run: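 TZM-bl cells with serially diluted compounds, no virus, otherwise as in infection assay (48 h culture); viability read by CellTiter 96 non-radioactive cell proliferation assay.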

[2] = test system: TZM-bl; test: Binding affinity to two PBDs of N36 trimer of gp41 in HIV1 NL4-3 infected in human TZM-bl cells assessed as inhibition of viral fusion at 50 uM incubated for 48 hrs by Steady-Glo luciferase assay; settings: Human immunodeficiency virus 1
[3] = Binding affinity to two PBDs of N36 trimer of gp41 in HIV1 NL4-3 infected in human TZM-bl cells assessed as inhibition of viral fusion incubated for 48 hrs by Steady-Glo luciferase assay; settings: Human immunodeficiency virus 1, NL4-3, TZM-bl

IC50 [3] [µM]	SMILES	CC50 at 48 h [1] [µM]	inhibition [2] [%]
1.7	CC(C)C[C@H](NC(=O)c1ccc(NC(=O)[C@H](Cc2c[nH]c3ccccc23)NC(=O)CCC(=O)NCCOCCOCCOCCOCCOCCOCCOCCOCCOCCNC(=O)CCC(=O)N[C@@H](Cc2c[nH]c3ccccc23)C(=O)Nc2ccc(C(=O)N[C@@H](CC(C)C)C(=O)O)cc2OCCc2c[nH]c3ccccc23)c(OCCc2c[nH]c3ccccc23)c1)C(=O)O	> 50	–
17.3	CC(C)C[C@H](NC(=O)c1ccc(NC(=O)[C@H](Cc2c[nH]c3ccccc23)NC(=O)CCC(=O)NCCOCCOCCOCCOCCOCCNC(=O)CCC(=O)N[C@@H](Cc2c[nH]c3ccccc23)C(=O)Nc2ccc(C(=O)N[C@@H](CC(C)C)C(=O)O)cc2OCCc2c[nH]c3ccccc23)c(OCCc2c[nH]c3ccccc23)c1)C(=O)O	> 50	–
15	CC(C)C[C@H](NC(=O)c1ccc(NC(=O)[C@H](Cc2c[nH]c3ccccc23)NC(=O)CCC(=O)NCCOCCOCCOCCOCCOCCOCCOCCOCCOCCOCCOCCNC(=O)CCC(=O)N[C@@H](Cc2c[nH]c3ccccc23)C(=O)Nc2ccc(C(=O)N[C@@H](CC(C)C)C(=O)O)cc2OCCc2c[nH]c3ccccc23)c(OCCc2c[nH]c3ccccc23)c1)C(=O)O	> 50	–
17	CC(C)C[C@H](NC(=O)c1ccc(NC(=O)[C@H](Cc2c[nH]c3ccccc23)NC(=O)CCC(=O)NCCOCCOCCOCCOCCOCCOCCOCCNC(=O)CCC(=O)N[C@@H](Cc2c[nH]c3ccccc23)C(=O)Nc2ccc(C(=O)N[C@@H](CC(C)C)C(=O)O)cc2OCCc2c[nH]c3ccccc23)c(OCCc2c[nH]c3ccccc23)c1)C(=O)O	> 50	–
36.3	O=C(O)C[C@H](NC(=O)CCC(=O)NCCOCCOCCOCCOCCOCCOCCOCCOCCOCCNC(=O)CCC(=O)N[C@@H](CC(=O)O)C(=O)Nc1ccc(C(=O)N[C@@H](Cc2c[nH]c3ccccc23)C(=O)O)cc1OCCc1c[nH]c2ccccc12)C(=O)Nc1ccc(C(=O)N[C@@H](Cc2c[nH]c3ccccc23)C(=O)O)cc1OCCc1c[nH]c2ccccc12	> 50	–

The remaining lines, values behind:

SMILES	IC50 [3] [µM]	CC50 at 48 h [1] [µM]	inhibition [2] [%]
COc1ccc(C[C@H](N)C(=O)Nc2ccc(C(=O)N[C@@H](Cc3c[nH]c4ccccc34)C(=O)O)cc2OCCc2c[nH]c3ccccc23)cc1	–	> 50	0
CC(C)C[C@H](NC(=O)c1ccc(NC(=O)[C@H](Cc2c[nH]c3ccccc23)NC(=O)CCC(=O)NCCOCCNC(=O)CCC(=O)N[C@@H](Cc2c[nH]c3ccccc23)C(=O)Nc2ccc(C(=O)N[C@@H](CC(C)C)C(=O)O)cc2OCCc2c[nH]c3ccccc23)c(OCCc2c[nH]c3ccccc23)c1)C(=O)O	23.8	> 50	–
CC(C)C[C@H](NC(=O)c1ccc(NC(=O)[C@H](Cc2c[nH]c3ccccc23)NC(=O)CCC(=O)NCCOCCOCCOCCNC(=O)CCC(=O)N[C@@H](Cc2c[nH]c3ccccc23)C(=O)Nc2ccc(C(=O)N[C@@H](CC(C)C)C(=O)O)cc2OCCc2c[nH]c3ccccc23)c(OCCc2c[nH]c3ccccc23)c1)C(=O)O	22.8	> 50	–
Cc1cn([C@H]2C[C@H](N=[N+]=[N-])[C@@H](CO)O2)c(=O)[nH]c1=O [ZIDOVUDINE]	0.118	> 100	–
CC(C)C[C@H](NC(=O)c1ccc(NC(=O)[C@H](Cc2c[nH]c3ccccc23)NC(=O)CCC(=O)NCCOCCOCCOCCOCCOCCOCCOCCOCCOCCNC(=O)CCC(=O)O)c(OCCc2c[nH]c3ccccc23)c1)C(=O)O	–	> 50	7
COc1ccc(C[C@H](NC(=O)CCC(=O)NCCOCCOCCOCCOCCOCCOCCOCCOCCOCCNC(=O)CCC(=O)N[C@@H](Cc2ccc(OC)cc2)C(=O)Nc2ccc(C(=O)N[C@@H](Cc3c[nH]c4ccccc34)C(=O)O)cc2OCCc2c[nH]c3ccccc23)C(=O)Nc2ccc(C(=O)N[C@@H](Cc3c[nH]c4ccccc34)C(=O)O)cc2OCCc2c[nH]c3ccccc23)cc1	10.2	> 50	–
CC(C)C[C@H](NC(=O)c1ccc(NC(=O)[C@@H](N)Cc2c[nH]c3ccccc23)c(OCCc2c[nH]c3ccccc23)c1)C(=O)O	–	> 50	1
N[C@@H](CC(=O)O)C(=O)Nc1ccc(C(=O)N[C@@H](Cc2c[nH]c3ccccc23)C(=O)O)cc1OCCc1c[nH]c2ccccc12	1.6	> 50	–
